# From publication PMC12366125 (ACS Medicinal Chemistry Letters, 2025)
# Where two headings read alike, the source gives them in different places.
# What was measured:
# [1] = tested on: A. baumannii AB5075; assay: Broth microdilution standalone MIC; assay type: cell-based; details: Acinetobacter baumannii, AB5075, read-out: standalone MIC against AB5075
# [2] = tested on: HepG2 cells; assay: XTT cell viability assay with HepG2 cells; assay type: cell-based, human; details: for IC50: Homo sapiens; for TI: HepG2 IC50 / adjuvant concentration that reduces CLR MIC to breakpoint
# How it was run: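 Cytotoxicity is tested on HepG2 human hepatoma cells, using lead cyclized-linker 2-AI-benzimidazole conjugates and their parent amide analogues. IC50 is taken from dose-response curves. […] TI is not calculated for compounds without adjuvant activity.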
# [3] = tested on: A. baumannii AB19606; assay: Broth microdilution standalone MIC; assay type: cell-based; details: Acinetobacter baumannii, AB19606, read-out: standalone MIC against AB19606
# [4] = tested on: AB3927; assay: CLR potentiation, clinical isolate; assay type: cell-based, Acinetobacter baumannii; details: adjuvant at 10 μM
# [5] = tested on: AB3560; assay: CLR potentiation, clinical isolate; assay type: cell-based, Acinetobacter baumannii; details: adjuvant at 10 μM
# [6] = tested on: AB2828; assay: CLR potentiation, clinical isolate; assay type: cell-based, Acinetobacter baumannii; details: adjuvant at 10 μM
# [7] = tested on: AB4556; assay: CLR potentiation, clinical isolate; assay type: cell-based, Acinetobacter baumannii; details: adjuvant at 10 μM
# [8] = tested on: AB5256; assay: CLR potentiation, clinical isolate; assay type: cell-based, Acinetobacter baumannii; details: adjuvant at 10 μM
# [9] = tested on: AB4795; assay: CLR potentiation, clinical isolate; assay type: cell-based, Acinetobacter baumannii; details: adjuvant at 10 μM
# [10] = tested on: AB4026; assay: CLR potentiation, clinical isolate; assay type: cell-based, Acinetobacter baumannii; details: adjuvant at 10 μM
# [11] = tested on: AB5674; assay: CLR potentiation, clinical isolate; assay type: cell-based, Acinetobacter baumannii; details: adjuvant at 10 μM
# [12] = tested on: AB5711; assay: CLR potentiation, clinical isolate; assay type: cell-based, Acinetobacter baumannii; details: adjuvant at 10 μM
# [13] = tested on: AB4448; assay: CLR potentiation, clinical isolate; assay type: cell-based, Acinetobacter baumannii; details: adjuvant at 10 μM
# [14] = tested on: AB5197; assay: CLR potentiation, clinical isolate; assay type: cell-based, Acinetobacter baumannii; details: adjuvant at 10 μM
# [15] = tested on: AB4490; assay: CLR potentiation, clinical isolate; assay type: cell-based, Acinetobacter baumannii; details: adjuvant at 10 μM
# [16] = tested on: AB4025; assay: CLR potentiation, clinical isolate; assay type: cell-based, Acinetobacter baumannii; details: adjuvant at 10 μM
# [17] = tested on: AB4052; assay: CLR potentiation, clinical isolate; assay type: cell-based, Acinetobacter baumannii; details: adjuvant at 10 μM
# [18] = tested on: AB4857; assay: CLR potentiation, clinical isolate; assay type: cell-based, Acinetobacter baumannii; details: adjuvant at 10 μM
# [19] = tested on: AB4878; assay: CLR potentiation, clinical isolate; assay type: cell-based, Acinetobacter baumannii; details: adjuvant at 10 μM
# [20] = tested on: AB5001; assay: CLR potentiation, clinical isolate; assay type: cell-based, Acinetobacter baumannii; details: adjuvant at 10 μM
# [21] = tested on: AB3785; assay: CLR potentiation, clinical isolate; assay type: cell-based, Acinetobacter baumannii; details: adjuvant at 10 μM
# [22] = tested on: AB3806; assay: CLR potentiation, clinical isolate; assay type: cell-based, Acinetobacter baumannii; details: adjuvant at 10 μM
# [23] = tested on: AB4991; assay: CLR potentiation, clinical isolate; assay type: cell-based, Acinetobacter baumannii; details: adjuvant at 10 μM
# [24] = tested on: AB4027; assay: CLR potentiation, clinical isolate; assay type: cell-based, Acinetobacter baumannii; details: adjuvant at 10 μM
# [25] = tested on: AB4957; assay: CLR potentiation, clinical isolate; assay type: cell-based, Acinetobacter baumannii; details: adjuvant at 10 μM
# [26] = tested on: AB4269; assay: CLR potentiation, clinical isolate; assay type: cell-based, Acinetobacter baumannii; details: adjuvant at 10 μM
# [27] = tested on: AB4498; assay: CLR potentiation, clinical isolate; assay type: cell-based, Acinetobacter baumannii; details: adjuvant at 10 μM
# [28] = tested on: AB8967; assay: CLR potentiation, clinical isolate; assay type: cell-based, Acinetobacter baumannii; details: adjuvant at 10 μM
# [29] = tested on: A. baumannii AB5075; assay: Checkerboard assay colistin and compound; assay type: cell-based, Acinetobacter baumannii; details: COL alone
# [30] = HepG2, 24 h, read-out: HepG2 IC50
molecule,measurement,setting,value
Nc1nc(-c2ccc3nc(-c4cc(Cl)cc(Cl)c4)[nH]c3c2)c[nH]1 [Compound 2],MIC,[1],> 200 µM
same,IC50,"[2]; HepG2, read-out: IC50 against HepG2 cells",69.8 µM
same,MIC,[3],> 200 µM
Cl.Nc1nc(-c2ccc3nc(-c4ccc(Cl)c(Cl)c4)[nH]c3c2)c[nH]1 [Compound 5],MIC,[1],≥ 200 µM
same,CLR MIC fold reduction,[4],16 fold
same,CLR MIC fold reduction,[5],4 fold
same,TI,[2],9.7–9.9
same,IC50,[2]; [30],73.5 ± 1.1 µM
same,CLR MIC fold reduction,[6],8 fold
same,CLR MIC fold reduction,[7],4 [4] fold
same,CLR MIC fold reduction,[8],512 fold
same,CLR MIC fold reduction,[9],8 fold
same,CLR MIC fold reduction,[10],32 fold
same,CLR MIC fold reduction,[11],64 fold
same,CLR MIC fold reduction,[12],16 fold
same,CLR MIC fold reduction,[13],16 fold
same,CLR MIC fold reduction,[14],8 [8] fold
same,CLR MIC fold reduction,[15],4 fold
same,CLR MIC fold reduction,[16],16 fold
same,CLR MIC fold reduction,[17],16 fold
same,CLR MIC fold reduction,[18],4 fold
same,CLR MIC fold reduction,[19],16 fold
same,CLR MIC fold reduction,[20],16 fold
same,CLR MIC fold reduction,[21],64 fold
same,MIC,[3],≥ 200 µM
same,CLR MIC fold reduction,[22],4 [4] fold
same,CLR MIC fold reduction,[23],8 fold
same,CLR MIC fold reduction,[24],16 fold
same,CLR MIC fold reduction,[25],4 fold
same,CLR MIC fold reduction,[26],32 fold
same,CLR MIC fold reduction,[27],8 [8] fold
same,CLR MIC fold reduction,[28],32 fold
Nc1nc(-c2ccc3nc(-c4cc(Cl)c(Cl)c(Cl)c4)[nH]c3c2)c[nH]1 [Compound 6],MIC,[1],≥ 200 µM
same,MIC,[3],≥ 200 µM
Nc1nc(-c2ccc3nc(-c4ccc(Cl)cc4)[nH]c3c2)c[nH]1 [Compound 7],MIC,[1],≥ 200 µM
same,MIC,[3],≥ 200 µM
Nc1nc(-c2ccc3nc(-c4cccc(Cl)c4)[nH]c3c2)c[nH]1 [Compound 8],MIC,[1],≥ 200 µM
same,MIC,[3],≥ 200 µM
Nc1nc(-c2ccc3nc(-c4ccccc4Cl)[nH]c3c2)c[nH]1 [Compound 9],MIC,[1],≥ 200 µM
same,MIC,[3],≥ 200 µM
Nc1nc(-c2ccc3nc(-c4cccc(Cl)c4Cl)[nH]c3c2)c[nH]1 [Compound 10],MIC,[1],≥ 200 µM
same,MIC,[3],≥ 200 µM
Nc1nc(-c2ccc3nc(-c4ccc(Cl)cc4Cl)[nH]c3c2)c[nH]1 [Compound 11],MIC,[1],≥ 200 µM
same,MIC,[3],≥ 200 µM
Nc1nc(-c2ccc3nc(-c4cc(Cl)ccc4Cl)[nH]c3c2)c[nH]1 [Compound 12],MIC,[1],≥ 200 µM
same,MIC,[3],≥ 200 µM
COc1cc(OC)cc(-c2nc3ccc(-c4c[nH]c(N)n4)cc3[nH]2)c1 [Compound 15],MIC,[1],≥ 200 µM
same,MIC,[3],≥ 200 µM
Cc1cc(C)cc(-c2nc3ccc(-c4c[nH]c(N)n4)cc3[nH]2)c1 [Compound 16],MIC,[1],≥ 200 µM
same,MIC,[3],≥ 200 µM
Cc1ccc(-c2nc3ccc(-c4c[nH]c(N)n4)cc3[nH]2)cc1C [Compound 17],MIC,[1],≥ 200 µM
same,MIC,[3],≥ 200 µM
Cl.Nc1nc(-c2ccc3nc(-c4ccc(Cl)c(C(F)(F)F)c4)[nH]c3c2)c[nH]1 [Compound 25],MIC,[1],50 µM
same,CLR MIC fold reduction,[4],128 fold
same,CLR MIC fold reduction,[5],16 fold
same,TI,[2],18.7–19.0
same,IC50,[2]; [30],141.6 ± 1.1 µM
same,CLR MIC fold reduction,[6],16 fold
same,CLR MIC fold reduction,[7],8 fold
same,CLR MIC fold reduction,[8],128 fold
same,CLR MIC fold reduction,[9],16 fold
same,CLR MIC fold reduction,[10],32 fold
same,CLR MIC fold reduction,[11],128 fold
same,CLR MIC fold reduction,[12],64 fold
same,CLR MIC fold reduction,[13],32 fold
same,CLR MIC fold reduction,[14],32 fold
same,CLR MIC fold reduction,[15],64 fold
same,CLR MIC fold reduction,[16],16 fold
same,CLR MIC fold reduction,[17],4 fold
same,CLR MIC fold reduction,[18],16 fold
same,CLR MIC fold reduction,[19],32 fold
same,CLR MIC fold reduction,[20],32 fold
same,CLR MIC fold reduction,[21],32 fold
same,MIC,[3],50 µM
same,CLR MIC fold reduction,[22],32 fold
same,CLR MIC fold reduction,[23],32 fold
same,CLR MIC fold reduction,[24],32 fold
same,CLR MIC fold reduction,[25],2 fold
same,CLR MIC fold reduction,[26],2 fold
same,CLR MIC fold reduction,[27],8 [8] fold
same,CLR MIC fold reduction,[28],64 fold
colistin,COL MIC against AB5075,[29],1 µg/mL
